The results in this text go back to ChEMBL document CHEMBL4330165, “Absolute Configuration of Bioactive Azaphilones from the Marine-Derived Fungus Pleosporales sp. CF09-1” (2019).

In brackets after ≈: the same amount, converted by molar mass.

What all share (assay type): functional
In one experiment the test system is Alternaria brassicicola. In words: Antifungal activity against Alternaria brassicicola CICC 2646 after 48 hrs by broth dilution assay. Particulars: CICC 2646, 48 h. In outline:
(§1)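 Conventional broth dilution. Fungi were grown on PDA at 28 °C for 72 h. Seed culture was diluted in PYG (peptone 1.0%, glucose 2.0%, yeast extract 1.0%) in 96-well plates. DMSO stocks (10 mg/mL) were serially diluted to in-test 0.78–100 μg/mL. Plates were incubated 48 h at 28 °C, humidified. Ketoconazole was the positive control and DMSO the negative control. MIC was the endpoint.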
(In general: Dilution methods test growth across graded concentrations, often in twofold steps.)

The next experiment relates to Botryosphaeria dothidea. Briefly: Antifungal activity against Botryosphaeria dothidea CICC 2678 after 48 hrs by broth dilution assay. Particulars: CICC 2678, 48 h. In outline:
as §1

A further experiment has as its system Fusarium oxysporum. In words: Antifungal activity against […] oxysporum CICC 41029 after 48 hrs by broth dilution assay. The conditions noted are these: CICC 41029, 48 h. The method in brief:
as §1

Another experiment relates to Vibrio alginolyticus. In words: Antibacterial activity against Vibrio alginolyticus CICC 21664 after 48 hrs by broth dilution method. The conditions noted are these: CICC 21664, 48 h. In outline: (§2)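 Microbroth dilution in LB medium (peptone 10 g/L, yeast extract 5 g/L, NaCl 10 g/L). Ciprofloxacin served as positive control. MIC was read as the endpoint.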
For a further experiment, the system named is Vibrio anguillarum. Briefly: Antibacterial activity against Vibrio anguillarum CICC 10475 after 48 hrs by broth dilution method. The method in brief: as §2
The next experiment concerns Vibrio parahaemolyticus. Briefly: Antibacterial activity against Vibrio parahaemolyticus CICC 10552 after 48 hrs by broth dilution method. The method in brief: as §2

As to `C/C=C(\C)[C@H](OC(C)=O)[C@H](C)C(=O)O[C@@]1(C)C(=O)C=C2C=C(C3=C(C)CCCC3=O)OC=C2C1=O`, the figures for the MIC with Alternaria brassicicola, against Botryosphaeria dothidea and with Fusarium oxysporum were 13 µg/mL (≈ 26.9 µM), 13 µg/mL (≈ 26.9 µM) and 6.3 µg/mL (≈ 13.1 µM), respectively.
For the compound `C/C=C(\C)[C@H](OC(C)=O)[C@H](C)C(=O)O[C@@]1(C)C(=O)C=C2C=C(c3c(C)cccc3O)OC=C2C1=O`, the MIC (in general, the least concentration at which growth counts as inhibited) with Alternaria brassicicola came out at 6.3 µg/mL (≈ 13.1 µM); in the experiment with Botryosphaeria dothidea it was 3.1 µg/mL (≈ 6.45 µM); with Fusarium oxysporum it was 25 µg/mL (≈ 52 µM).
Regarding `C/C=C(\C)[C@H](OC(C)=O)[C@H](C)C(=O)O[C@@]1(C)C(=O)C2=COC(C3=C(C)CCCC3=O)=CC2=C(Cl)C1=O`, the MIC with Alternaria brassicicola amounted to 1.6 µg/mL (≈ 3.09 µM); with Botryosphaeria dothidea, 13 µg/mL (≈ 25.1 µM); in the experiment on Fusarium oxysporum, 1.6 µg/mL (≈ 3.09 µM).
With `CO[C@@H]1CO[C@@]2(CC3=CC(=O)[C@@](C)(O)[C@@H](OC(=O)c4c(C)cc(O)cc4O)[C@@H]3CO2)C1`, the MIC in the experiment on Alternaria brassicicola was over 50 µg/mL; against Botryosphaeria dothidea, over 50 µg/mL; in the experiment on Fusarium oxysporum it was over 50 µg/mL; in the experiment with Vibrio alginolyticus it was 25 µg/mL (≈ 57.5 µM).
With `CO[C@H]1CO[C@@]2(CC3=CC(=O)[C@@](C)(O)[C@@H](OC(=O)c4c(C)cc(O)cc4O)[C@@H]3CO2)C1`, the MIC in the experiment with Alternaria brassicicola is over 50 µg/mL; against Botryosphaeria dothidea, over 50 µg/mL; in the experiment on Fusarium oxysporum, over 50 µg/mL; in the experiment on Vibrio alginolyticus, 25 µg/mL (≈ 57.5 µM).
Turning to `COC(CO)CC1=CC2=CC(=O)[C@@](C)(O)[C@@H](OC(=O)c3c(C)cc(O)cc3O)[C@@H]2CO1` (stereo in doubt; 6), the MIC with Vibrio anguillarum turned out to be 13 µg/mL (≈ 29.9 µM); against Vibrio parahaemolyticus, 6.3 µg/mL (≈ 14.5 µM).
The like results for `COC(CO)CC1=CC2=CC(=O)[C@@](C)(O)[C@@H](OC(=O)c3c(C)cc(O)cc3O)[C@@H]2CO1` (stereo in doubt; 7) were, in that order, 6.3 µg/mL (≈ 14.5 µM) and 25 µg/mL (≈ 57.5 µM).
With `O=C(O)c1cn(C2CC2)c2cc(N3CCNCC3)c(F)cc2c1=O` [CIPROFLOXACIN], the MIC with Vibrio anguillarum (Vibrio anguillarum, CICC 10475, 48 h, read-out: MIC) is 6.3 µg/mL (≈ 19 µM); with Vibrio parahaemolyticus (Vibrio parahaemolyticus, CICC 10552, 48 h, read-out: MIC), 3.1 µg/mL (≈ 9.36 µM); against Vibrio alginolyticus it was 13 µg/mL (≈ 39.2 µM).
Take `CC(=O)N1CCN(c2ccc(OCC3COC(Cn4ccnc4)(c4ccc(Cl)cc4Cl)O3)cc2)CC1` (configuration not stated) [KETOCONAZOLE]: the MIC came out at 3.1 µg/mL (≈ 5.83 µM) with Alternaria brassicicola, 3.1 µg/mL (≈ 5.83 µM) with Botryosphaeria dothidea and 6.3 µg/mL (≈ 11.9 µM) against Fusarium oxysporum.
